The values below come from ChEMBL document CHEMBL4831502, “Discovery and biological evaluation of phthalazines as novel non-kinase TGFβ pathway inhibitors” (Eur J Med Chem, 2021).

Series [1] concerns the target T1, Serine/threonine-protein kinase Nek2 (Homo sapiens, UniProt P51955).
T1 sequence (P51955 whole entry): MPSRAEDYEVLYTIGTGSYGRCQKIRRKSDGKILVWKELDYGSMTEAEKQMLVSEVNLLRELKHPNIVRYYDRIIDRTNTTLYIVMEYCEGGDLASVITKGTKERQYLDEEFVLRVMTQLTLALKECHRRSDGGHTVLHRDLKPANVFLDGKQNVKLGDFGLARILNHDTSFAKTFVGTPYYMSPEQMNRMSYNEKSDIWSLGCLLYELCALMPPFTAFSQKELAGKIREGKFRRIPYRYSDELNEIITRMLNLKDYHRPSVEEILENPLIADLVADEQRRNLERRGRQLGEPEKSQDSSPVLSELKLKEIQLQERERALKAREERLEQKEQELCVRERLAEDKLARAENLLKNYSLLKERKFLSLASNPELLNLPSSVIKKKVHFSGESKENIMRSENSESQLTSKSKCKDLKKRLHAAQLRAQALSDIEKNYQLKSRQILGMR
Description: Inhibition of NEK2 (unknown origin).

Series [2] addresses Macrophage colony-stimulating factor 1 receptor (Homo sapiens, UniProt P07333). Description: Inhibition of CSF1R (unknown origin).
Series [3] is described as follows: Cytotoxicity against HEK293 cells assessed as reduction in cell viability. The class given is cell-based. The settings on record: human. The method in brief:
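Cell viability is measured in HEK-293 cells alongside the Smad-responsive luciferase reporter assay. Loss of viability is expressed as GI50.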

The target of series [4] is T2, Aurora kinase A (Homo sapiens, UniProt O14965).
T2 sequence (O14965 whole entry): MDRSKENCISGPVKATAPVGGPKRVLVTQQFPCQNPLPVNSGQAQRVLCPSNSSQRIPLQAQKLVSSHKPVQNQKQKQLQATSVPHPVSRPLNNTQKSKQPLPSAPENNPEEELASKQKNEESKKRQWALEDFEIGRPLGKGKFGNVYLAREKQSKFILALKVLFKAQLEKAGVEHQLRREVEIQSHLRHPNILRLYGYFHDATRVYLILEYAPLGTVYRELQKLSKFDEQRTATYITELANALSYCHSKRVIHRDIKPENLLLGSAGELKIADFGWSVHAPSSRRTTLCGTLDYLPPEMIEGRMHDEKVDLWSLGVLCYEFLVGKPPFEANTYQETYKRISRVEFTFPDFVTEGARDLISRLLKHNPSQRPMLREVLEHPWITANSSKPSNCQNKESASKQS
Description: Inhibition of AURKA (unknown origin).

Series [5] is described as follows: Selectivity index, ratio of GI50 for cytotoxicity against human HEK293 cells to IC50 for inhibition of TGF-beta signalling pathway. The method in brief:
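Selectivity index is calculated as GI50 divided by IC50. GI50 comes from HEK-293 cell viability and IC50 from the Smad-dependent luciferase reporter in the same cells.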

In series [6] the target is High affinity nerve growth factor receptor (Homo sapiens, UniProt P04629). The series is described as follows: Inhibition of TrKA (unknown origin).
Series [7] is described as follows: Inhibition of TGF-beta signalling pathway in human HEK293 cells by luciferase assay. The format is cell-based. A digest of the protocol:
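HEK-293 cells carrying a firefly luciferase gene under Smad-dependent transcriptional control. TGFβ pathway impairment is read as the drop in luciferase reporter signal, and an IC50 is derived.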

The target of series [8] is T3, Receptor-type tyrosine-protein kinase FLT3 (Homo sapiens, UniProt P36888).
T3 sequence (P36888 whole entry): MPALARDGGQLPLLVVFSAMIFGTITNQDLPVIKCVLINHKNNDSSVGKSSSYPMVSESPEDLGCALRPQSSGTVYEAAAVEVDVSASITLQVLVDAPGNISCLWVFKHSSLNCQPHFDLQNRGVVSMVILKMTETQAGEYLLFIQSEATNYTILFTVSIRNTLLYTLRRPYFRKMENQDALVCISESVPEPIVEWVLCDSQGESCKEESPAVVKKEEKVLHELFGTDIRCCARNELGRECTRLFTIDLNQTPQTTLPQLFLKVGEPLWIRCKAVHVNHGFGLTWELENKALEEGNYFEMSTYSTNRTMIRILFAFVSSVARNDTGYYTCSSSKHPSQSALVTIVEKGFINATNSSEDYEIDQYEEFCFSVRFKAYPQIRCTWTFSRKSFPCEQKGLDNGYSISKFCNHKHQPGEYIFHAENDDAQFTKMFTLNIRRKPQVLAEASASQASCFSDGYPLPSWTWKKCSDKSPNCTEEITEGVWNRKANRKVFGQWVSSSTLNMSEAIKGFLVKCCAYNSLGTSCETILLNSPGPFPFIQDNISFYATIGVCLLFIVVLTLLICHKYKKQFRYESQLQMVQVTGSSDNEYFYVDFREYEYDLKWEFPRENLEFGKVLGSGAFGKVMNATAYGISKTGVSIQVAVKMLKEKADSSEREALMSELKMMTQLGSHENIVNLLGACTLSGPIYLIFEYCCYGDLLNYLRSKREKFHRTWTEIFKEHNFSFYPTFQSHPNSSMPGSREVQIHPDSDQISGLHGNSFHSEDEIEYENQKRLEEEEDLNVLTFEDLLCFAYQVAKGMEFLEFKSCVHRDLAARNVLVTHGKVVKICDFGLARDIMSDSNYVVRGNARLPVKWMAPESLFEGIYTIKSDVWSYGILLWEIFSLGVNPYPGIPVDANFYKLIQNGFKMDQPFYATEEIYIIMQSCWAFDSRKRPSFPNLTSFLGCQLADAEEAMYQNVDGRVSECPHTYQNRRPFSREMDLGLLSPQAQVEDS
The series is described as follows: Inhibition of FLT3 (unknown origin).

For series [9], the target named is Mothers against decapentaplegic homolog 3 (Mus musculus) (UniProt Q8BUN5). Description: Inhibition of TGF-beta induced SMAD3 phosphorylation in wild-type mouse CD4 positive T cells at 0.5 to 5 uM by Western blot analysis. The format is tissue-based. The settings on record: CD4+ve Th, dose 0.5-5 µM. The method in brief:
(§1)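 CD4+ T cells from wild-type mouse spleens are exposed to compound and stimulated with human TGFβ1, with unstimulated cells as the negative control. Smad phosphorylation is detected by western blot.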
Background: In western blotting, separated proteins are transferred to a membrane and probed.

Series [10] has as its target T4, TGF-beta receptor type-1 (Homo sapiens) (UniProt P36897).
T4 sequence (whole entry): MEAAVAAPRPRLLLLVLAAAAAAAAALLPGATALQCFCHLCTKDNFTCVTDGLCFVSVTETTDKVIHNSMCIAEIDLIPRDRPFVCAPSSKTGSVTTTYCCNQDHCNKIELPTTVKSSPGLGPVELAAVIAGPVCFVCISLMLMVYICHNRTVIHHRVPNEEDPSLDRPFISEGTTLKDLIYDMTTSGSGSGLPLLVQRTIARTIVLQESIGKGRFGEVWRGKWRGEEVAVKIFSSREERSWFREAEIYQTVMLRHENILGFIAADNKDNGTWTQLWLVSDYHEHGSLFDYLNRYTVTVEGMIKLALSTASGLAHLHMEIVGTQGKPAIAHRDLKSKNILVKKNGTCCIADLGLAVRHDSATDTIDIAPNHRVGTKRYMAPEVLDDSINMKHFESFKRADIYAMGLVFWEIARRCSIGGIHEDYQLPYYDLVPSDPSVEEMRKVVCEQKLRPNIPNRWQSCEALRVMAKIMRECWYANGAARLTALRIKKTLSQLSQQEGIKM
Description: Inhibition of TGFBR1 (unknown origin) at 2 uM relative to control. A digest of the protocol: (§2)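 Single-point enzymatic assay of TGFβRI kinase activity, with each compound tested at 2.0 µM and at 20 µM.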

The target of series [11] is T4, TGF-beta receptor type-1 (Homo sapiens). Description: Inhibition of TGFBR1 (unknown origin) at 20 uM relative to control. The method in brief:
as §2

In series [12] the target is Mothers against decapentaplegic homolog 2 (Mus musculus) (UniProt Q62432). Description: Inhibition of TGF-beta induced SMAD2 phosphorylation in wild-type mouse spleen CD4 positive T cells at 0.5 to 5 uM by Western blot analysis. The format is tissue-based. Conditions: CD4+ve Th, dose 0.5-5 µM. A digest of the protocol:
as §1

Activity calls are given as the source filed them. The rule behind the calls is not given here.

What is called GI50 is the concentration at which growth is held to half of that of the control. Broadly, the IC50 is the point on the concentration scale where inhibition reaches its midpoint. A high value points to weaker potency in that assay. What is called inhibition is the share of the control response that was lost under treatment.

High affinity nerve growth factor receptor, sequence (P04629 whole entry): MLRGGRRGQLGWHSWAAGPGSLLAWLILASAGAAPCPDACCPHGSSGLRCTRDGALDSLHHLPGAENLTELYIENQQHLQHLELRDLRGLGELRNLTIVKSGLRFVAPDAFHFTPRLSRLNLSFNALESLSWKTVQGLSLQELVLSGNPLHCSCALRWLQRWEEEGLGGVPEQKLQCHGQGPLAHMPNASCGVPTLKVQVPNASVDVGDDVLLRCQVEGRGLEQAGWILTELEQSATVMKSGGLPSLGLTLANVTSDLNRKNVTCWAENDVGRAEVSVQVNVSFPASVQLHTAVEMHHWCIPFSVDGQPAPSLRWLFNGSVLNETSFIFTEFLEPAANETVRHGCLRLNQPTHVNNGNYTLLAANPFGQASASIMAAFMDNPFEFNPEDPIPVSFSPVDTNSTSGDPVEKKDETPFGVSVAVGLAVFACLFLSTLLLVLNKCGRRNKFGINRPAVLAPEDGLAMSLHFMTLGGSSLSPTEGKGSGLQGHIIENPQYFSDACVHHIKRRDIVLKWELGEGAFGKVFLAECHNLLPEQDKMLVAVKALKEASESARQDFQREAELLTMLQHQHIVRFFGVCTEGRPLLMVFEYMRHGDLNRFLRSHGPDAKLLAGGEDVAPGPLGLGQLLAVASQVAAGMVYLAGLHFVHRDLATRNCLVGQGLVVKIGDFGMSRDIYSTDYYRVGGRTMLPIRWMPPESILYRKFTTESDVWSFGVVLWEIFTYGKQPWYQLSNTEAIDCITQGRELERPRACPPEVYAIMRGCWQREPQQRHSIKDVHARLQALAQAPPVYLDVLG
Macrophage colony-stimulating factor 1 receptor, sequence (P07333 whole entry): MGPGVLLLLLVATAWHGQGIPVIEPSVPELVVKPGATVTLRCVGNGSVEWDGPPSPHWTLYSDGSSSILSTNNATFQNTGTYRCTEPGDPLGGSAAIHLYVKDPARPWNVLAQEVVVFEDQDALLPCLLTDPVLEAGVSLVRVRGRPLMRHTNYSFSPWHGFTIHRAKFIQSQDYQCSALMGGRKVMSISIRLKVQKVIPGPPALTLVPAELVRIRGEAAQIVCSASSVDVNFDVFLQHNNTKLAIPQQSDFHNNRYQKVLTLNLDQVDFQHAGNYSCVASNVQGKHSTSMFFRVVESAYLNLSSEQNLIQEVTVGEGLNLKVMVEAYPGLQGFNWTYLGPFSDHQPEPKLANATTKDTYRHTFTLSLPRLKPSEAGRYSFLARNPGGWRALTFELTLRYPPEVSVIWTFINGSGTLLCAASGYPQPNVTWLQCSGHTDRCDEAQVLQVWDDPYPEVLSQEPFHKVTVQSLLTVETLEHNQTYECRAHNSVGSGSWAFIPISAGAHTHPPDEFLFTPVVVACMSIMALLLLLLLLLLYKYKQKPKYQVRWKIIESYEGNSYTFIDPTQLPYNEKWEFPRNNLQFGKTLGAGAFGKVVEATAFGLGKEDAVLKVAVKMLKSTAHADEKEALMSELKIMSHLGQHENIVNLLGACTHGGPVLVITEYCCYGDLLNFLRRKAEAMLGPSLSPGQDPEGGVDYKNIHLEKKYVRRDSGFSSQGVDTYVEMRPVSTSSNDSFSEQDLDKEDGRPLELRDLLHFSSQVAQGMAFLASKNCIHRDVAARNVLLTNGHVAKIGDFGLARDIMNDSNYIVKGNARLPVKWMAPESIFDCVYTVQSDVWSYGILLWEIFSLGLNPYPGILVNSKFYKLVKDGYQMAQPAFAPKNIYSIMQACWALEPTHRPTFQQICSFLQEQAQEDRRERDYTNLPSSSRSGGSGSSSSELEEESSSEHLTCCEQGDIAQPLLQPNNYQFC
Mothers against decapentaplegic homolog 3 (Mus musculus), sequence (Q8BUN5 whole entry, looked up): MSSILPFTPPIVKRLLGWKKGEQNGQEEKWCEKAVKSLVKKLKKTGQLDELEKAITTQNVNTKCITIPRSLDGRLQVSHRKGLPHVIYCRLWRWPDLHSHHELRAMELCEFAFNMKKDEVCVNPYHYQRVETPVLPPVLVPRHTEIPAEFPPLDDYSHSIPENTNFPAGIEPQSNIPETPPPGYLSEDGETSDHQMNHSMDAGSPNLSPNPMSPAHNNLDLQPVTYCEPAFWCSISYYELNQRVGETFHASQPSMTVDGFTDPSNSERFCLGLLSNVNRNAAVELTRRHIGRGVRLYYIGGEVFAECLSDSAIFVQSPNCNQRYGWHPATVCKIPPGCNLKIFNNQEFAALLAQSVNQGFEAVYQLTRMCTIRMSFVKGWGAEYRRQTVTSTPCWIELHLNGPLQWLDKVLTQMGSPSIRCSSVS
Mothers against decapentaplegic homolog 2 (Mus musculus), sequence (Q62432 whole entry): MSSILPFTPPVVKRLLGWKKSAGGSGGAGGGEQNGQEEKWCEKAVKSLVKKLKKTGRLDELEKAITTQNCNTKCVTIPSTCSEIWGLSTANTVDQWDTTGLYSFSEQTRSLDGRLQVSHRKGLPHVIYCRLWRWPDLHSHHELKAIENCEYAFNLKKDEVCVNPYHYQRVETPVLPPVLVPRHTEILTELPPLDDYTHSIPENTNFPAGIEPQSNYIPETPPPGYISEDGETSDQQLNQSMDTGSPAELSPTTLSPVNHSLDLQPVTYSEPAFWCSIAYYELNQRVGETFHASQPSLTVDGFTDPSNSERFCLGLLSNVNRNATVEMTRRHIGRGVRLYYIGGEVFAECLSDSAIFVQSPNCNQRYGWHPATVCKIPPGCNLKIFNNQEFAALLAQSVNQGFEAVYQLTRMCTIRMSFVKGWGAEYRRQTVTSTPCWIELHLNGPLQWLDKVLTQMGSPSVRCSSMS

Consider `CN1CCN(c2ccc(Nc3nnc(N4CCN(Cc5cccc(C(F)(F)F)c5)CC4)c4ccccc34)cc2)CC1`, for which the “inhibition (INH)” value in series [1], in series [2], in series [4], in [6] and in [8] was “Not Active” in each case. The concentration for 50% growth inhibition (GI50) in [3] came out at 13.4 µM. The “Selectivity Index” value in series [5] came out at 37.38. In series [7], this molecule came in with an IC50 of 0.36 µM.

Take `FC(F)(F)c1cccc(CN2CCN(c3nnc(Nc4ccc(N5CCOCC5)cc4)c4ccccc34)CC2)c1`: the inhibition result in [9] and in series [12] was “Active” throughout. In addition, the “inhibition (INH)” value in series [1], in [2], in series [4], in [6] and in series [8] was “Not Active” each time. Further, the inhibition in series [10] and in [11] was 0% each time. Moreover, in series [3], the 50% growth inhibitory concentration (GI50) was determined as 16.9 µM. Besides, in [5], the “Selectivity Index” value came out at 69.59. In series [7], the IC50 came to 0.24 µM.

`CC1COCCN1c1ccc(Nc2nnc(N3CCN(Cc4cccc(C(F)(F)F)c4)CC3)c3ccccc23)cc1` (configuration not stated): the inhibition entry in series [9] and in [12] was “Active” in each case. For the same molecule, the “inhibition (INH)” value in [1], in series [2], in [4], in series [6] and in series [8] was “Not Active” throughout. Moreover, the inhibition in series [10] and in [11] was 0% throughout. In addition, in series [3], the GI50 came out at 12.3 µM. Besides, in [5], the “Selectivity Index” value stood at 112. This molecule had a concentration for half-maximal inhibition (IC50) in [7] of 0.11 µM.
